Our source for the Km and kcat values is ChEMBL document CHEMBL3576784, “Azolylthioacetamide: A Highly Promising Scaffold for the Development of Metallo-β-lactamase Inhibitors” (ACS Med Chem Lett, 2015).

Substrate in this series: C[C@@H](O)[C@H]1C(=O)N2C(C(=O)O)=C(SCCNC=N)C[C@H]12
The series is described as follows: Activity of Aeromonas veronii metallo-beta-lactamase ImiS. The essentials:
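Purified enzyme; initial rates of imipenem hydrolysis followed by UV spectrophotometry (262 or 300 nm) in 50 mM Tris pH 7.0, 25 °C. Substrate 24–140 μM, inhibitor 0–10 μM. Rates in triplicate and averaged. Inhibition mode from Lineweaver–Burk plots. Ki from fits of initial velocity vs substrate concentration at each inhibitor level.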

B1: Beta-lactamase (Aeromonas veronii), O31272 (protein)
chain: MMKGWIKCGLAGAVVLMASFWGGSVRAAGMSLTQQVSGPVYVVEDNYYVQENSMVYFGAKGVTVVGATWTPDTARELHKLIKRVSRKPVLEVINTNYHTDRAGGNAYWKSIGAKVISTRQTRDLMKSDWAEIVAFTRKGLPEYPDLPLVLPNVVHEGDFTLQEGKLRAFYLGPAHSPDGIFVYFPDQQVLYGNCILKEKLGNLSFADVKAYPQTLERLKAMKLPIKTVVGGHDSPLHGPELIDHYEALIKAASQS
Broadly, the Km is the substrate concentration at which the rate is half of its maximum. As a reminder, the kcat is the maximal rate divided by the concentration of active sites. Turning to B1, the Michaelis constant (Km) came out at 99 µM and the catalytic constant (kcat) was determined as 255 s⁻¹.
